Measurements of several laboratories.
Compare with care: the assays were run in different laboratories.
Target: Activin receptor type-1B (ACVR1B, Homo sapiens, UniProt P36896)
Residues used in one study (P36896 24-505): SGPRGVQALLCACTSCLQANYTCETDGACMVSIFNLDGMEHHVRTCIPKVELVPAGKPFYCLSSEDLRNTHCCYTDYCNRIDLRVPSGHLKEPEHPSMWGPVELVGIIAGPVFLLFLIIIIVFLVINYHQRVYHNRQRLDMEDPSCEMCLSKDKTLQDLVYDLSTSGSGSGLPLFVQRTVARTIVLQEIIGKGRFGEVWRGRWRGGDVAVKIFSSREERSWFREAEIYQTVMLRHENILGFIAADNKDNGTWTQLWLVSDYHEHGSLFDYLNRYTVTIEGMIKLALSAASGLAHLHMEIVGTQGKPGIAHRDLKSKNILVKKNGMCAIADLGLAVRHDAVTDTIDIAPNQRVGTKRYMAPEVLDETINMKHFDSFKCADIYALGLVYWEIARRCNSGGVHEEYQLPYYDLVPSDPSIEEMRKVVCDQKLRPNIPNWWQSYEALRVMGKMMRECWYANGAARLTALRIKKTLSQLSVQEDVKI

SMILES | read-out | action | method | tested at | endpoint | result
C#Cc1n[nH]c2c(-c3cn([C@@H](C)c4ccccc4)c(=O)[nH]c3=O)cc(F)cc12 | enzyme activity | inhibitor |  | 0.1 µM | inhibition | -3.3%
Cn1cc(-c2cccc(N3CCc4c(sc5c4CC(C)(C)C5)C3=O)c2CO)cc(Nc2ccncn2)c1=O | enzyme activity | inhibitor |  | 1 µM | inhibition | -5%
Cn1cncc1[C@](O)(COc1ccc(C#N)cc1-c1ccc(OC(F)(F)F)cc1)c1ccc(C#N)cc1 | cell-free assay |  | competition with immobilised ligand | 1 µM | remaining binding | 87%
Cn1cc(-c2cc(F)cc(N3CCn4c(cc5c4CCCC5)C3=O)c2CO)cc(Nc2ccc(N3CCN(C4COC4)CC3)cn2)c1=O | enzyme activity | inhibitor |  | 0.1 µM | inhibition | -1%
CC(C)(C)c1cc(C=C(C#N)C#N)cc(Br)c1O | enzyme activity | inhibitor |  | 0.5 µM | remaining activity | 108%
C#Cc1n[nH]c2c(-c3cn([C@@H](C)c4ccccn4)c(=O)[nH]c3=O)cc(F)cc12 | enzyme activity | inhibitor |  | 0.1 µM | inhibition | -3.4%
COc1cc(Nc2ncc(F)c(Nc3ccc4c(n3)NC(=O)C(C)(C)O4)n2)cc(OC)c1OC | binding |  | competition with immobilised ligand | 10 µM | inhibition | 55%
Nc1ncc(-c2nc(N3CCOCC3)nc(N3CCOCC3)n2)c(C(F)F)n1 | binding |  | competition with immobilised ligand | 10 µM | remaining binding | 94%
COc1ncccc1-c1cnn2ccc(N3CCN(C(=O)OC(C)C)CC3)nc12 | binding |  | competition with immobilised ligand | 1 µM | remaining binding | 93%
N#CC1(c2ccccn2)CCN(Cc2cc(C(=O)O)c(=O)n3ccccc23)CC1 | cell-free assay |  | competition with immobilised ligand | 1 µM | remaining binding | 94%
O=c1[nH]c2ccccc2n1C1CCN(Cc2ccc(-c3[nH]c4cc5ncnc5cc4nc3-c3ccccc3)cc2)CC1 | cell-free assay |  |  | 0.5 µM | remaining signal | 111%
Cc1nn(C)cc1-c1nc2c(N3CCN(Cc4ccc(Cl)cc4)CC3)c(Cl)cnc2[nH]1 | binding |  | competition with immobilised ligand | 1 µM | remaining binding | 68%
